Screens from PubChem BioAssay.
Only some compounds are listed: those with a hit (about 2.9% of all), similar ones and a draw of the others.
CAL PDZ FP-1: CAL PDZ peptide-binding inhibitors, primary screen, biochemical, fluorescence polarization, Cer-tagged CAL PDZ, HTS; purified CAL PDZ, TMR-peptide fluorescence polarization, 1 h; AID 504414, 2011; hit rate 0.02% among 330,000; Golgi-associated PDZ and coiled-coil motif-containing protein (Homo sapiens), Q9HD26; inhibition, % at 20 µM;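 active means highest replicate inhibition of at least 40%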;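 further: plate controls were DMSO neutral control wells for no effect and unlabeled competitor peptide control wells for full effect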
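Test system: purified CerCALP PDZ construct; Compound dosing: one concentration, 20 µM compound; Also added: TMR-labelled reporter peptide T*-PRC34 bound in PDZ groove; Read-out: inhibition from polarization loss; Controls: unlabelled peptide and DMSO controls; Signal: FP readout, S and P plane fluorescence; Incubation: 1 h at RT.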
CAL PDZ FP-2: untagged CAL PDZ binding inhibitors, primary screen, biochemical, fluorescence polarization, HTS. inhibition, % at 24.9 µM. purified CAL PDZ, TMR-peptide fluorescence polarization, 1 h. hit rate 0.92% among 300,000. AID 602252, 2012;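 active means mean inhibition of at least 30% with at least half of replicates also reaching 30%; inconclusive means no clear call, values can overlap the other calls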;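 further: 0% = DMSO neutral control and 100% = excess unlabeled competitor peptide PRC23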
DENV2 CPE rescue: inhibitors of DENV2 cytopathic effect, primary screen, cell-based, plate reader, single concentration; DENV2-infected cells, cytopathic effect rescue; CPE inhibition, % at 9.99 µM; hit rate 1.7% among 350,000; AID 651640, 2012; in the data active means CPE inhibition above about 20%, passing the limit was not always enough; inconclusive means no clear call, values can overlap the other calls; tested in BHK-21 cells;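 further: 0% = median of neutral control wells and 100% = median of positive control wells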
SIRT5 block: SIRT5 desuccinylase inhibitors, primary screen, biochemical, fluorescence imaging, single point, set 5. NAD-dependent protein deacylase sirtuin-5, mitochondrial (Homo sapiens), Q9NXA8. Purified SirT5, succinyl-peptide AMC, trypsin-coupled fluorescence. inhibition, % at 15 µM. hit rate 1.1% among 330,000; in the data active means inhibition above about 15%; inconclusive means no clear call, values can overlap the other calls
S100A4 MyoIIA: inhibitors of S100A4-myosin IIA peptide binding, primary screen, biochemical, fluorescence polarization, TAMRA-MyoIIA peptide; Protein S100-A4 (Homo sapiens), P26447; inhibition, % at 10.7 µM; hit rate 0.14% among 360,000;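 active means mean inhibition of at least 70% across replicates, with every replicate also reaching that level; inconclusive means mean inhibition reaches 70% but some replicates fall short; inactive means mean inhibition below 70%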
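incubation = readout 5 min after mixing, signal stable up to 60 min | system = S100A4 monomer protein | buffer or medium = HEPES pH 7.2 with CaCl2, KCl, NaCl, DTT, Triton | benchmarks = neutral control DMSO, positive control TFP | also added = fluorescent myosin IIA peptide, 5 nM | compound dosing = one concentration per compound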
ERAP1 HTS inh: human ERAP1 aminopeptidase inhibitors, primary screen, biochemical, single point, plate reader | inhibition, % at 10.7 µM | hit rate 0.15% among 340,000 | recombinant ERAP1, Leu-AMC fluorescence, 60 min | AID 652197, 2013;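 active means mean replicate inhibition of at least 30%, or all replicates individually reaching that 30% level; inactive means mean below 30% and not every replicate reaching it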;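 further: 0% = neutral control wells and 100% = L-leucinethiol positive control wells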
Numbers without * were called inactive; ? = inconclusive; nt = no result shown; ! = not active in a repeat.

SMILES	CAL PDZ FP-1	CAL PDZ FP-2	DENV2 CPE rescue	SIRT5 block	S100A4 MyoIIA	ERAP1 HTS inh
CO[C@@H]1CN(C)C(=O)c2cc(NC(C)=O)ccc2OC[C@@H](C)N(C(=O)CC2CC2)C[C@H]1C	nt	nt	27*	nt	-9	-1
CCN(CCO)Cc1csc2ccc(C(C)(C)C)cc12	-1	57*	nt	nt	nt	nt
CCC(=O)Nc1ccc2c(c1)C(=O)N(C)C[C@@H](OC)[C@@H](C)CN(C(=O)C1CCC1)[C@H](C)CO2	nt	nt	-8	-9	-8	0
C[C@@H]1CN([C@@H](C)CO)S(=O)(=O)c2ccc(C#CC(C)(C)O)cc2O[C@@H]1CN(C)C(=O)C1CCCCC1	nt	nt	21*	0	11	0
ClCCCc1cn(C[C@H]2CC[C@@H]([C@@H]3CC[C@H](Cn4cc(CCCCl)nn4)O3)O2)nn1	-1	-3	22*	-1	-2	-1
Cc1noc(C)c1NC(=O)Nc1ccc2c(c1)C(=O)N([C@H](C)CO)C[C@H](C)[C@@H](CN(C)C(=O)NC1CCCCC1)OCCCC[C@H](C)O2	nt	nt	16	-5	-15	2
C[C@@H]1CN([C@@H](C)CO)C(=O)Cc2cc(NC(=O)Nc3ccccc3)ccc2O[C@H]1CN(C)S(=O)(=O)c1ccc(F)cc1	nt	nt	-4	18*	-5	-1
C[C@@H]1CN([C@H](C)CO)C(=O)c2cc(/C=C/c3ccccc3)cnc2O[C@H]1CN(C)S(=O)(=O)c1cccs1	nt	nt	-1	-1	5	0
CNC(=O)C[C@@H]1CC[C@@H]2[C@H](COc3ccc(NC(=O)C4CC4)cc3C(=O)N2C)O1	nt	nt	-6	nt	nt	nt
OC[C@@H]1[C@H](c2ccc(-c3ccc(F)cc3)cc2)[C@H]2CN(Cc3ccccn3)CCCCN12	nt	nt	33*	-8	-13	-1
COc1ccc(-c2cc(C(=O)O)sc2C)cc1	-2	44*	-1	2	0	-1
CC(=O)Nc1ccc2c(c1)C(=O)N(C)[C@@H]1CC[C@@H](CC(=O)NCCCN3CCOCC3)O[C@H]1CO2	nt	nt	nt	-2	13	nt
C[C@@H]1CN([C@H](C)CO)C(=O)c2cc(C#C[C@@H](C)O)cnc2O[C@H]1CN(C)Cc1ccccn1	nt	nt	7	1	?	2
CCOC(=O)c1c(C)[nH]c(C)c1C(=O)CN1C(=O)NC2(CCCCCC2)C1=O	0	35*	8	-6	-2	1
COc1cccc(NC(=O)N2CC(=O)N3[C@H](C2)[C@@H](c2ccc(C#CCC4CCCC4)cc2)[C@@H]3CO)c1	nt	nt	-7	21*	-15	-1
Cc1cc(=O)nc2c3ccccc3n(C(C)C(=O)NCCN3CCOCC3)n12 (centres undefined)	0	1	35*	-1	2	-4
C[C@H]1CN([C@@H](C)CO)C(=O)c2cccc(NC(=O)NC3CCCCC3)c2O[C@@H]1CN(C)CC1CC1	nt	nt	11	1	-3	0
CCCC(=O)Nc1ccc(NC(=O)c2ccccc2Cl)nc1	nt	41*	nt	nt	nt	nt
COc1ccccc1C#Cc1ccc2c(c1)[C@H]1[C@H](CCN1S(=O)(=O)c1ccccc1)[C@@H](CO)N2	nt	nt	11	5	4	-1
CN(C)C(=O)c1cccc(-c2ccc3c(c2)[C@@H]2[C@@H](CCN2C(=O)c2cccnc2)[C@H](CO)N3)c1	nt	nt	-17	nt	nt	nt
O=C1CN(S(=O)(=O)c2ccccc2)C[C@H]2[C@@H](c3ccc(C#Cc4ccccc4)cc3)[C@@H](CO)N12	nt	nt	17	6	46	1
C[C@@H]1CN([C@@H](C)CO)S(=O)(=O)c2ccc(C3=CCCC3)cc2O[C@H]1CN(C)Cc1cccnc1	nt	nt	2	-2	-35	4
NC1=NC(=O)/C(=C/c2ccc(Br)cc2)S1	1	2	-2	3	0	2
O=C(Nc1ccccc1)c1ccccc1CSc1ccccc1	-2	-5	44*	nt	0	-6
CC(=O)N1Cc2cc(C(=O)NCc3cc(F)cc(F)c3)nc(-c3cccc(C4=CCCC4)c3)c2[C@H]1CCO	nt	nt	-13	15*	-3	1
SMILES	CAL PDZ FP-1	CAL PDZ FP-2	DENV2 CPE rescue	SIRT5 block	S100A4 MyoIIA	ERAP1 HTS inh
O=C(c1cccc(F)c1)N1CC(=O)N2[C@H](CO)[C@@H](c3ccc(-c4cccnc4)cc3)[C@H]2C1	nt	nt	-5	-1	2	0
CCCNC(=O)N(C)C[C@H]1Oc2ncc(C3=CCCCC3)cc2C(=O)N([C@@H](C)CO)C[C@@H]1C	nt	nt	0	0	1	1
O=C(Cc1cccnc1)N[C@H]1CC[C@H](CCn2cc(Cc3ccccc3)nn2)O[C@@H]1CO	nt	nt	77*	1	-2	0
CN(CCO)c1ccc(C=NNc2ccc([N+](=O)[O-])cc2S(=O)(=O)Nc2ccccc2C(=O)O)cc1	nt	nt	-10	22*	-11	-26
O=C(c1ccc(F)cc1)N1CC(=O)N2[C@@H](CO)[C@H](c3ccc(C#CC4CC4)cc3)[C@@H]2C1	nt	nt	41*	-4	5	0
COc1ccc(NC(=O)Nc2ccc3c(c2)C(=O)N([C@@H](C)CO)C[C@@H](C)[C@@H](CN(C)C(=O)C2CCCCC2)OCCCC[C@H](C)O3)cc1	nt	nt	-17	1	-52	0
O=C1CCC[C@@H]2c3[nH]c4ccccc4c3CCN12	nt	nt	-7	-3	10	2
CN(C(=O)c1cccc(NC(=O)Cc2ccc(NC(=O)C3CCN(C(=O)C4CC4)CC3)cc2)c1)C1CCCC1	-2	-4	47*	0	3	-1
O=C1[C@H](Cc2ccccc2)CCn2cc(nn2)COCC2CCCN12 (some centres undefined)	nt	nt	2	1	4	2
O=C(C[C@@H]1C=C[C@H](NC(=O)Cc2cccnc2)[C@@H](CO)O1)Nc1ccccc1	nt	nt	0	0	-5	7
O=C(NC[C@@H]1CC[C@H]2[C@H](CN2S(=O)(=O)c2ccccc2[N+](=O)[O-])O1)Nc1ccccc1	nt	nt	0	-2	0	1
COc1cccc(NC(=O)N[C@@H]2C=C[C@H](CC(=O)N3CCOCC3)O[C@@H]2CO)c1	nt	nt	4	-1	4	2
CCCc1cc(NCCCn2ccnc2)n2nc(C)c(-c3ccccc3)c2n1	-1	-2	-9	18*	5	nt
Cc1ccccc1CN1C(=O)CN(S(C)(=O)=O)CC1(C)C(=O)NCc1ccccc1 (centres undefined)	nt	nt	22*	4	-3	-1
Cc1noc(C)c1NC(=O)N(C)C[C@@H]1OCCCC[C@H](C)Oc2ccc(NC(=O)Nc3ccc(C(F)(F)F)cc3)cc2C(=O)N([C@@H](C)CO)C[C@H]1C	nt	nt	0	-1	-18	-2
